Structures can show the parent of a compound that is named as a salt. Calls of active or inactive are those of the source. The rule behind the calls is not given here.
How the values were obtained:
K562 [1] = experiment: Induction of apoptosis in imatinib mesylate-resistant human K562 cells after 48 hrs; assay type: functional, cell-based
How it was run: (§1)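 Cells exposed 48 h to a range of concentrations, then 2 × 10⁵ cells pelleted (300 × g) and stained with acridine orange and ethidium bromide ([…]). Read by fluorescence microscopy under oil immersion. Apoptosis scored by perinuclear chromatin condensation and apoptotic bodies, counting ≥300 cells. AC50 = concentration giving 50% apoptotic cells. Bars: SE.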

HL-60 [2] = experiment: Induction of apoptosis in multidrug resistant human HL60 cells after 48 hrs; assay type: functional, cell-based; conditions: HL-60, 48 h; how it was run: as §1
HL-60 [3] = experiment: human HL60 cells after 48 hrs; conditions: HL-60, 48 h
HL-60 [4] = experiment: Induction of apoptosis in human HL60 cells after 48 hrs; assay type: functional, cell-based; conditions: HL-60, 48 h; how it was run: as §1
HL-60 [5] = experiment: Cytotoxicity against human HL60 cells after 48 hrs by trypan blue exclusion method; assay type: functional, cell-based; conditions: HL-60, 48 h
How it was run: (§2)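 2 × 10⁵ cells in 1 ml complete medium treated with a range of concentrations, added as freshly prepared DMSO solution (final DMSO ≤0.3% v/v), for 48 h. Viable cells counted and expressed as percent of untreated control proliferation; IC50 = concentration inhibiting 50% of growth, from 48 h exposure. Bars: SE.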

HL-60 [6] = experiment: Cytotoxicity against multidrug-resistant human HL60 cells after 48 hrs by trypan blue exclusion method; assay type: functional, cell-based; conditions: HL-60, 48 h; how it was run: as §2
K562 [7] = experiment: Cytotoxicity against human K562 cells after 48 hrs by trypan blue exclusion method; assay type: functional, cell-based; conditions: K562, 48 h; how it was run: as §2
K562 [8] = experiment: Cytotoxicity against imatinib mesylate-resistant human K562 cells after 48 hrs by trypan blue exclusion method; assay type: functional, cell-based; conditions: K562, 48 h; how it was run: as §2
K562 [9] = experiment: Induction of apoptosis in human K562 cells after 48 hrs; assay type: functional, cell-based; conditions: K562, 48 h
K562 [10] = experiment: Cell cycle arrest in human K562 cells assessed as accumulation at GO-G1 phase after 24 hrs by flow cytometry; assay type: functional, cell-based
How it was run: (§3)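 K562 cells cultured 24 h and 48 h without compound or at 25, 50 or […] (unit as printed). Cells washed in ice-cold PBS, resuspended at 10⁶/ml in hypotonic propidium iodide ([…])/0.03% v/v NP-40 in 0.1% sodium citrate for 30 min. DNA content read by flow cytometry as single-parameter histograms; G0–G1 and sub-G0–G1 fractions taken as percent of cells.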

K562 [11] = experiment: Induction of apoptosis in human K562 cells assessed as accumulation at sub GO-G1 phase accumulation after 24 hrs by flow cytometry; assay type: functional, cell-based; how it was run: as §3
K562 [12] = experiment: Cell cycle arrest in human K562 cells assessed as accumulation at GO-G1 phase at 50 uM after 24 hrs by flow cytometry; assay type: functional; how it was run: as §3
K562 [13] = experiment: Cell cycle arrest in human K562 cells assessed as accumulation at GO-G1 phase at 50 uM after 48 hrs by flow cytometry; assay type: functional; how it was run: as §3
K562 [14] = experiment: Induction of apoptosis in human K562 cells assessed as accumulation at sub GO-G1 phase accumulation at 50 uM after 24 hrs by flow cytometry; assay type: functional; how it was run: as §3
K562 [15] = experiment: Induction of apoptosis in human K562 cells assessed as accumulation at sub GO-G1 phase accumulation at 50 uM after 48 hrs by flow cytometry; assay type: functional; how it was run: as §3

`CS(=O)(=O)OCCCCOS(C)(=O)=O` was tested, and the Activity (K562 [1]) was “Active”.

In the case of `COc1cccc2c1C(=O)c1c(O)c3c(c(O)c1C2=O)C[C@@](O)(C(C)=O)C[C@@H]3O[C@H]1C[C@H](N)[C@H](O)[C@H](C)O1` [DAUNORUBICIN], the AC50 (HL-60 [2]) is reported as 38 µM and the AC50 (HL-60 [3]) is reported as 0.1 µM.

Work on `COc1cc([C@@H]2c3cc4c(cc3[C@@H](O[C@@H]3O[C@@H]5CO[C@@H](C)O[C@H]5[C@H](O)[C@H]3O)[C@H]3COC(=O)[C@H]23)OCO4)cc(OC)c1O` [ETOPOSIDE] yielded an AC50 (HL-60 [4]) of 0.4 µM and an AC50 (HL-60 [2]) of over 400 µM.

In the case of `CN1N=Nc2c(C(F)(F)F)nn(-c3ccccc3)c2N(C)C1=O`, the IC50 (HL-60 [5]) is reported as 21 µM, the IC50 (HL-60 [6]) is reported as 30 µM and the IC50 (K562 [7]) is reported as 40 µM. It also gave an IC50 (K562 [8]) of 38 µM, an AC50 (HL-60 [4]) of 36 µM and an AC50 (HL-60 [2]) of 38 µM. For the same molecule, the AC50 (K562 [9]) was 57 µM, the AC50 (K562 [1]; K562, 48 h) was 62 µM and the Activity (K562 [10]) was “Dose-dependent effect”. The Activity (K562 [11]) was “inactive”, the Activity (K562 [12]) was 60.7% and the Activity (K562 [13]) was 28.7%. It also gave an Activity (K562 [14]) of 5% and an Activity (K562 [15]) of 52.2%.

Molecule `Cc1ccc(NC(=O)c2ccc(CN3CCN(C)CC3)cc2)cc1Nc1nccc(-c2cccnc2)n1` [IMATINIB MESYLATE] has an AC50 (K562 [9]) of 62 µM.

Source: ChEMBL document CHEMBL1154463, “Synthesis and induction of G0-G1 phase arrest with apoptosis of 3,5-dimethyl-6-phenyl-8-(trifluoromethyl)-5,6-dihydropyrazolo[3,4-f][1,2,3,5]tetrazepin-4(3H)-one” (Eur J Med Chem, 2008)
